# High-throughput results: PubChem BioAssay, Sanford-Burnham Center for Chemical Genomics
# A selection follows.
# Apaf1 activ = activates human Apaf-1 apoptosome; 330,000 tested, 0.31% active; Apaf-1 apoptosome caspase-3 activation, DEVD-Rh110 fluorescence; active compounds read low; activity change, negative = activation, % at 20 µM; O14727;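 active means activity change at or below -40% at 20 µM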
#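 System: Reconstituted apoptosome of Apaf-1, cytochrome c, caspase-9, procaspase-3 | Reagent: dATP, cytochrome c, and (Z-DEVD)2-Rh110 caspase-3 substrate | Times: 30 min compound preincubation and 50 min reaction, both room temperature | Detection: Caspase-3-released Rh110 fluorescence, 540 nm emission, 480 nm excitation | Measure: Caspase-3 activity via Apaf-1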
# Rh110 interf act = Rh110 signal interference in Apaf-1 activator counter-screen; shares compounds with Apaf1 activ; Rh110 fluorescence interference, quenched caspase reaction, Ex480/Em540; fluorescence interference (activity change), % at 20 µM, hits read low; 980 tested, under 10 active;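 active means mean activity change at or below -40% when tested at 20 µM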
# Apaf-1 act conf2 = confirmation of human Apaf-1 activators. reconstituted apoptosome caspase-3 activity, DEVD-Rh110 fluorescence; active compounds read low. activity change, negative = activation, % at 20 µM. shares compounds with Apaf1 activ. 980 tested, 5% active;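 active means mean activity change at or below -40%, meaning activation of 40% or more, at 20 µM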
# Apaf1 act interf = Apaf-1 activator counter-screen fluorescence artifact | shares compounds with Apaf1 activ | AID 588592 | EC50, µM | fluorescence interference counterscreen, Apaf-1 activator assay | 55 tested, under 10 active; call rule not given here
# A number is an active result; – = inactive; · = no result given.
SMILES,Apaf1 activ,Rh110 interf act,Apaf-1 act conf2,others
COc1ccc2cc3cc(C(=O)NCCCN4CCc5ccccc5C4)sc3nc2c1,–,·,·,
CC(C)n1cnc2c(N(C)c3ccccc3)nc(N(CCN(C)C)Cc3ccccc3)nc21,–,·,·,
CCCCn1nnc(NC(=O)Cc2ccc(Cl)cc2)n1,-95.0,–,–,
Cc1ccc(SC(C)c2nc(-c3ccccc3)no2)cc1 (stereo unspecified),-247.1,–,–,
CCOc1ccc(OCc2ccc(C(=O)Nc3cccnc3)cc2)cc1,-50.5,–,–,
CC1=NN(Cc2ccccc2)C(=O)C1,–,·,·,
Oc1ccc(NCc2cccc(OCc3ccccc3)c2)cc1,–,·,·,
CC(NC(=O)Nc1ccc(F)cc1)c1ccc2c(c1)OCO2 (stereo unspecified),-71.5,–,–,
O=[N+]([O-])c1ccc(-c2ccc(C=Nc3cccc4ccccc34)o2)cc1,–,·,·,
O=C(CCc1ccccc1)Nc1ccc(NC(=O)c2ccco2)cc1,-193,–,–,
O=C(OCC(=O)N1CCCCC1)c1n[nH]c(=O)c2ccccc12,-572,–,–,
O/N=C/c1ccc2ccccc2n1,-50,–,–,
CC1=NN(c2ccc(C(=O)O)cc2)C(=O)/C1=C\c1ccc(OC(=O)c2cccs2)cc1,–,·,·,
O=C(Nc1ccccc1N1CCCC1)C1CCN(S(=O)(=O)c2cccc(C(F)(F)F)c2)CC1,–,·,·,
CCOC(=O)C1CCN(S(=O)(=O)c2ccc3c4c2CC(=O)N4CC(C)S3)CC1 (stereo unspecified),–,·,·,
CC(=O)[C@]1(O)Cc2c(O)c3c(c(O)c2[C@@H](O[C@H]2C[C@H](N)[C@H](O)[C@H](C)O2)C1)C(=O)c1ccccc1C3=O,–,·,·,
CCCCCCCCCCCCCCCC[N+](C)(C)CCN(Cc1ccc(OC)cc1)c1ncccn1,–,·,·,
CCCCCCc1cc2cc(-c3nnc(-c4ccccc4OC)o3)c(=O)oc2cc1O,–,·,·,
CC(C)c1ccc(/C=N/Nc2cc(N3CCOCC3)nc(N3CCOCC3)n2)cc1,–,·,·,
COC(=O)c1cccc(-c2ccc(C(c3c(C)[nH][nH]c3=O)c3c(C)[nH][nH]c3=O)o2)c1,–,·,·,
COc1ccc(Nc2ccc(OC)cc2)cc1,–,·,·,
CCOC(=O)N1CCC(N2Cc3cccc(C(=O)Nc4ccccc4OC)c3C2=O)CC1,-44,–,–,
CCCCCc1ccc(OCCCC[n+]2cccc(C)c2)c(CCCCC)c1,–,·,·,
CCOc1ccc(C(=O)/C=C/Nc2ccc(S(=O)(=O)N=C(N)N)cc2)cc1,-160,–,-74,Apaf1 act interf=–
COc1ccc(-c2noc(COc3ccc4ccccc4c3Br)n2)cc1OC,-136,–,–,
SMILES,Apaf1 activ,Rh110 interf act,Apaf-1 act conf2,others
COc1ccc(C(CCN2CCOCC2)c2c(OC)cc(OC)c3c(-c4ccccc4)cc(=O)oc23)cc1 (stereo unspecified),–,·,·,
c1cc2cn[nH]c2cc1NC1CCCCCC1,–,·,·,
COCCN1C=C2C(=O)C(C)(OC(=O)CCC(=O)OC)C(=O)C(Br)=C2C=C1c1ccc(OC)cc1 (stereo unspecified),–,·,·,Apaf1 act interf=–
Cc1cc2c(N)cccc2nn1,–,·,·,
CC(C)C[C@@H]1CN=C(N)N1C[C@@H]1CCCN1C[C@@H](C(C)C)N1C[C@@H](Cc2ccccc2)N(CCCC2CCCC2)C1=N,–,·,·,
O=C(Nc1nc2ccsc2c(=O)s1)c1ccco1,-136,–,-56,Apaf1 act interf=–
CCc1ccc2nc(NC(=O)CSCc3c(C)noc3C)sc2c1,–,·,·,
Oc1ccc(NCc2ccccc2OCc2ccccc2)cc1,–,·,·,
O=C(CCc1ccccc1)NNc1cc(N2CCCCC2)nc(N2CCCCC2)n1,–,·,·,
Cc1cccc(NC(=O)CSCC(=O)N(C)Cc2ccc(Cl)c(Cl)c2)c1,–,·,·,
CC1=NN(c2ccc(Cl)cc2)C(=O)C1C(c1cccc(O)c1)c1c(C)[nH]n(-c2ccc(Cl)cc2)c1=O (stereo unspecified),–,·,·,
CCCC(=O)N1c2ccccc2[C@@H](N(C(C)=O)c2ccccc2)C[C@H]1C,-55.4,–,–,
CC1(C)CC2CC(C)(CN2C(=O)c2cccs2)C1 (stereo unspecified),-95,–,–,
C#CCOCCOCCOCCNc1nc(N2CCN(C(=O)CCCCCCCCCCNC(=O)Cn3cc(CCCCCN)nn3)CC2)nc(N2CCN(C(=O)CCCCCCCCCCNC(=O)[C@@H](CCC(=O)O)n3cc(CCCCCN)nn3)CC2)n1,–,·,·,
C#CCOCCOCCOCCNc1nc(N2CCN(C(=O)[C@H]([C@@H](C)CC)n3cc([C@@H](N)Cc4ccc(O)cc4)nn3)CC2)nc(N2CCN(C(=O)[C@H](Cc3cc4ccccc4[nH]3)n3cc([C@@H](N)CC(C)C)nn3)CC2)n1,–,·,·,
Cc1cc(-c2ccc(N=Nc3c(S(=O)(=O)O)cc4cc(S(=O)(=O)O)cc(N)c4c3O)c(C)c2)ccc1N=Nc1c(S(=O)(=O)O)cc2cc(S(=O)(=O)O)cc(N)c2c1O,–,·,·,
c1ccc(C2(CN3CCNC[C@H]3Cc3cccc4ccccc34)CC2)cc1,–,·,·,
COc1cccc(NC(=O)C(Sc2nnc(Nc3ccccc3C)s2)c2ccccc2)c1 (stereo unspecified),-276,–,–,
O=C1/C(=C/c2ccccn2)SC(=S)N1c1ccc(O)cc1,-47.2,–,–,
C[n+]1ccccc1/C=N/O,–,·,·,
COc1ccc(-n2nc(C(=O)NCC(=O)NC3CCCC(C)C3C)c3ccccc3c2=O)c(OC)c1 (stereo unspecified),–,·,·,
O=C(c1ccccc1)c1ccc2nc(-c3ccco3)c(-c3ccco3)nc2c1,–,·,·,
COc1ccc(C(=O)Nc2ccccc2C(=O)NC(Cc2ccc(O)cc2)C(=O)NNC(=O)c2ccccc2Cl)cc1 (stereo unspecified),-48,–,–,
COCCCNC(=O)c1c(N)n(-c2ccccc2)c2nc3ccccc3nc12,–,·,·,
COc1ccc2[nH]c(=O)c(CNc3ccccc3OC)cc2c1,–,·,·,
SMILES,Apaf1 activ,Rh110 interf act,Apaf-1 act conf2,others
CCc1ccccc1NC(=O)CCS(=O)(=O)c1ccc(OC)cc1,-117,–,–,
Nc1ccc2c(c1)C(=O)C(=O)c1ccccc1-2,–,·,·,
CCc1ccc(Nc2n[n+](-c3ccccc3)c(-c3c(Cl)cccc3Cl)s2)cc1,–,·,·,
O=[N+]([O-])c1cccc(C2(O)COc3ccccc3O2)c1 (stereo unspecified),-83.5,–,–,
O=C1C(NS(=O)(=O)c2ccc(Cl)cc2)=C(N2CCCCC2)C(=O)c2ccccc21,–,·,·,
COc1ccc(C[C@H]2CN3C(=NC[C@@H]3Cc3ccccc3)N2C[C@H](C)NC(=O)CCC2CCCCC2)cc1,–,·,·,
O=c1[nH]c(C2CCCN(S(=O)(=O)c3ccccc3F)C2)nc2c1nnn2Cc1ccccc1Cl (stereo unspecified),–,·,·,
C#CCOCCOCCOCCNc1nc(N2CCN(C(=O)CCCCCCCCCCNC(=O)Cn3cc(CCCCCN)nn3)CC2)nc(N2CCN(C(=O)CCCCCCCCCCNC(=O)[C@@H]([C@H](C)O)n3cc(C)nn3)CC2)n1,–,·,·,
CCN1C(=O)C(C(=O)Nc2ccc(OC)cc2)C2CC1(C)Oc1ccccc12 (stereo unspecified),-542.0,–,–,
O=c1[nH]c(CN2CCc3ccccc3C2)nc2ccccc12,–,·,·,
CCOC(=O)c1c2ccc(OCC(=O)NN)cc2n2ccccc12,–,·,·,
Cc1c(/C(O)=C2/C(=O)C(=O)N(CCN3CCOCC3)C2c2cccs2)cnn1-c1ccccc1 (stereo unspecified),-424.1,–,–,
COCCN1C(=S)N[C@@H](c2cccc(F)c2)C(C(=O)OC)=C1C,–,·,·,
